Data published in ChEMBL document CHEMBL4382240, “Discovery of novel 2,5-dihydroxyterephthalamide derivatives as multifunctional agents for the treatment of Alzheimer's disease” (Bioorg Med Chem, 2018).

What was measured:
[1] = target: T1, Amyloid-beta precursor protein (Homo sapiens, UniProt P05067); test: Disaggregation of self-induced preformed fibrils of human amyloid beta (1 to 42) at 25 uM after 24 hrs by Thioflavin T based fluorometric assay relative to control
How it was run: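 Aβ1-42 diluted in HEPES buffer (20 mM, pH 6.6, 150 mM NaCl) and pre-aggregated 24 h at 37 °C. Compound (25 µM) then added for another 24 h at 37 °C on a sealed plate. Remaining fibrils read by ThT fluorescence in glycine-NaOH, pH 8.5. Triplicate; three independent experiments.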

[2] = target: T1, Amyloid-beta precursor protein; test: Inhibition of human amyloid beta (1 to 42) self-induced aggregation after 24 hrs by Thioflavin T based fluorometric assay
How it was run: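 Self-induced Aβ1-42 aggregation (25 µM peptide) in phosphate buffer, pH 7.4, for 24 h at 37 °C with varying compound concentrations. Aggregation read by ThT fluorescence (5 µM ThT, glycine-NaOH pH 8.5).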

[3] = Antioxidant activity assessed as trolox equivalent of APPH-induced radical scavenging activity at 5 uM preincubated for 15 mins followed by AAPH addition measured every minute for 90 mins by ORAC fluorescein assay; type: functional
How it was run: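 ORAC-FL in 75 mM phosphate buffer, pH 7.4. Fluorescein (150 nM final) and sample (tested at 1–10 µM) incubated 15 min at 37 °C. AAPH (12 mM final) then added, and fluorescence (ex 485/em 535 nm) read every minute for 90 min. Trolox standard 1–8 µM; result expressed as µM Trolox equivalent per µM compound. Duplicate wells; three independent experiments.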

[4] = Disaggregation of Cu2+ induced preformed fibrils of human amyloid beta (1 to 42) at 25 uM after 24 hrs by Thioflavin T based fluorometric assay relative to control
How it was run: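 Aβ1-42 (25 µM) with Cu2+ (25 µM) in HEPES buffer pre-aggregated 24 h at 37 °C. Compound (25 µM) then added for a further 24 h at 37 °C. Fibril content measured by ThT fluorescence (glycine-NaOH, pH 8.5). Triplicate; three independent experiments.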

[5] = Inhibition of Cu2+ induced human amyloid beta (1 to 42) aggregation at 25 uM after 24 hrs by Thioflavin T based fluorometric assay relative to control
How it was run: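 Aβ1-42 (25 µM) and Cu2+ (25 µM) in HEPES buffer (20 mM, pH 6.6, 150 mM NaCl), with or without compound (25 µM final), incubated 24 h at 37 °C. ThT (5 µM) in glycine-NaOH, pH 8.5, added and fluorescence read. Triplicate; three independent experiments.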

Acetylcholinesterase [6] = target: Acetylcholinesterase (Electrophorus electricus, UniProt O42275); test: Inhibition of electric eel AChE using acetylthiocholine iodide as substrate after 15 mins by Ellman's method
Acetylcholinesterase (Electrophorus electricus, UniProt O42275), sequence (O42275 whole entry): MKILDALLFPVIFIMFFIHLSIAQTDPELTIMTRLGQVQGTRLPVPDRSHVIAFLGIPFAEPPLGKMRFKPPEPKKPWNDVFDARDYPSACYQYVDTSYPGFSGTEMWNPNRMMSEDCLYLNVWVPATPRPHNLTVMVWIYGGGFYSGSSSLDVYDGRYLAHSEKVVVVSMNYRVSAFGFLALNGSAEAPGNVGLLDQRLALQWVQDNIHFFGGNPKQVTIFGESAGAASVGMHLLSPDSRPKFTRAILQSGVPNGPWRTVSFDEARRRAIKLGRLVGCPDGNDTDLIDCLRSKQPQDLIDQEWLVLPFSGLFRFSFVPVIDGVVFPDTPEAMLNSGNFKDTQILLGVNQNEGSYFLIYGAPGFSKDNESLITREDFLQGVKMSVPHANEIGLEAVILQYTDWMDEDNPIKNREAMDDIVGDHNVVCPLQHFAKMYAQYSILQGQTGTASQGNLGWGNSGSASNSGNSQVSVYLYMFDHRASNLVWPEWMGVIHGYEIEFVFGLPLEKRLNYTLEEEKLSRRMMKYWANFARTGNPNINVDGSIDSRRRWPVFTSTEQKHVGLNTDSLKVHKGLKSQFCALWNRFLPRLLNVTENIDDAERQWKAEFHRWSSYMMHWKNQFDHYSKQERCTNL

Butyrylcholinesterase = Butyrylcholinesterase (Rattus norvegicus, UniProt Q9JKC1); test: Inhibition of rat serum BuChE using butyrylthiocholine iodide as substrate after 15 mins by Ellman's method; type: ADME
Butyrylcholinesterase, sequence (Q9JKC1 whole entry): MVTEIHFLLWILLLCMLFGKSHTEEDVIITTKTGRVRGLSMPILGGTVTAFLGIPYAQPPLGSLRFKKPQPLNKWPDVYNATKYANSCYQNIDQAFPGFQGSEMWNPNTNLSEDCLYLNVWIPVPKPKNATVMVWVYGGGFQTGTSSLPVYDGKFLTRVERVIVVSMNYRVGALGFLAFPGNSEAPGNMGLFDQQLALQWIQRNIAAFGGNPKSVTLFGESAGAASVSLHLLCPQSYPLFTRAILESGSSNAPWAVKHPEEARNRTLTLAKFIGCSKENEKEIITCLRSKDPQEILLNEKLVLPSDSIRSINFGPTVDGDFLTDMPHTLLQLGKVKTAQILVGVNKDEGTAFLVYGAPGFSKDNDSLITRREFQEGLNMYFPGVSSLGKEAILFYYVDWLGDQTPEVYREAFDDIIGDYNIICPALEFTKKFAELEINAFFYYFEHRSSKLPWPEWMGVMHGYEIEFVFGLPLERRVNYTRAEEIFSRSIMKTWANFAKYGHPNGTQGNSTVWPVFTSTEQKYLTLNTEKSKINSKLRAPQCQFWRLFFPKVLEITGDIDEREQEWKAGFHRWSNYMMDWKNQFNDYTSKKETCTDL

Acetylcholinesterase [7] = target: T2, Acetylcholinesterase (Rattus norvegicus, UniProt P37136); test: Inhibition of rat cortex AChE using acetylthiocholine iodide as substrate after 15 mins by Ellman's method
T2 sequence (P37136 whole entry): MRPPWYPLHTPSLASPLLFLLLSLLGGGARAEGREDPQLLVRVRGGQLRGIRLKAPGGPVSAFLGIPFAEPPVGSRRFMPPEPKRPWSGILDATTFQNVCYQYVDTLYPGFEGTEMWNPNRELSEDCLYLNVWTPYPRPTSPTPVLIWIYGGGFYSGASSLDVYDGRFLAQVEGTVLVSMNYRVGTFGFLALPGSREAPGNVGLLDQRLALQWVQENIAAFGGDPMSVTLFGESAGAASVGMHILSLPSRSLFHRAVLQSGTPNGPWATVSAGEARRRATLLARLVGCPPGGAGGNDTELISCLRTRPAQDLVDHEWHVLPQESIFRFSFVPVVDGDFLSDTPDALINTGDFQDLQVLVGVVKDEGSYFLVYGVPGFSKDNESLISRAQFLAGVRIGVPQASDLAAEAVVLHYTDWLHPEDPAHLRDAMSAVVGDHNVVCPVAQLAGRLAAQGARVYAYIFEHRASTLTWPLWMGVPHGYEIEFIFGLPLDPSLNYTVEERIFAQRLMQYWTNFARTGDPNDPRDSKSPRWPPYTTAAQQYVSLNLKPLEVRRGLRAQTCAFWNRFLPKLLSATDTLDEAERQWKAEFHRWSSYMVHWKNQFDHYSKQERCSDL

[8] = target: T1, Amyloid-beta precursor protein; test: Inhibition of human amyloid beta (1 to 42) self-induced aggregation at 25 uM after 24 hrs by Thioflavin T based fluorometric assay relative to control
How it was run: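 Aβ1-42 (25 µM final) incubated with compound (25 µM final) in 50 mM phosphate buffer, pH 7.4, for 24 h at 37 °C under a sealing film. ThT (5 µM) in 50 mM glycine-NaOH, pH 8.5, then added and fluorescence measured. Triplicate; mean ± SD of three independent experiments.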

[9] = Anti-inflammatory activity in […] cells assessed as inhibition of LPS-stimulated NO release at 10 uM preincubated for 30 mins followed by LPS stimulation and measured after 24 hrs by Griess reagent based assay relative to control; type: functional; settings: BV-2
How it was run: (§1)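 BV-2 cells cultured 24 h in DMEM (10% FBS, glutamine, pyruvate, pen/strep) at 37 °C, 5% CO2. Compound (DMSO stock diluted in PBS) added 30 min before LPS (1.0 µg/mL), then 24 h. Nitrite in supernatant measured by Griess reagent for 10 min at room temperature, A540, against a NaNO2 standard curve. Triplicate wells; mean ± SD of three independent experiments.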

[10] = Anti-inflammatory activity in […] cells assessed as inhibition of LPS-stimulated TNFalpha release at 10 uM preincubated for 30 mins followed by LPS stimulation and measured after 24 hrs by ELISA relative to control; type: functional; settings: BV-2
How it was run: (§2)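 Confluent BV-2 cells in DMEM preincubated 30 min with compound, tested over 0.5–10 µM, then stimulated with LPS (1.0 µg/mL) for 24 h. Released TNF-α measured by ELISA following kit instructions. Triplicate wells; mean ± SD of three independent experiments.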

[11] = Anti-inflammatory activity in […] cells assessed as inhibition of LPS-stimulated TNFalpha release at 2.5 uM preincubated for 30 mins followed by LPS stimulation and measured after 24 hrs by ELISA relative to control; type: functional; settings: BV-2; how it was run: as §2
[12] = Cytotoxicity against […] cells assessed as decrease in cell viability up to 10 uM measured after 24 hrs by MTT assay; type: cell-based
How it was run: (§3)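 BV-2 cells grown 24 h, then treated with compound (0.5, 2.5, 10.0 µM) for 30 min, with or without LPS (1.0 µg/mL), for a further 24 h. MTT (5 mg/mL) added for 4 h, formazan dissolved in DMSO, A490 read. Viability given as percent of untreated cells. Triplicate wells; three independent experiments.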

[13] = Cytotoxicity against […] cells assessed as decrease in cell viability up to 10 uM preincubated for 30 mins followed by LPS stimulation and measured after 24 hrs by MTT assay; type: cell-based; how it was run: as §3
[14] = Anti-inflammatory activity in […] cells assessed as inhibition of LPS-stimulated NO release at 2.5 uM preincubated for 30 mins followed by LPS stimulation and measured after 24 hrs by Griess reagent based assay relative to control; type: functional; settings: BV-2; how it was run: as §1

T1 sequence (P05067 whole entry): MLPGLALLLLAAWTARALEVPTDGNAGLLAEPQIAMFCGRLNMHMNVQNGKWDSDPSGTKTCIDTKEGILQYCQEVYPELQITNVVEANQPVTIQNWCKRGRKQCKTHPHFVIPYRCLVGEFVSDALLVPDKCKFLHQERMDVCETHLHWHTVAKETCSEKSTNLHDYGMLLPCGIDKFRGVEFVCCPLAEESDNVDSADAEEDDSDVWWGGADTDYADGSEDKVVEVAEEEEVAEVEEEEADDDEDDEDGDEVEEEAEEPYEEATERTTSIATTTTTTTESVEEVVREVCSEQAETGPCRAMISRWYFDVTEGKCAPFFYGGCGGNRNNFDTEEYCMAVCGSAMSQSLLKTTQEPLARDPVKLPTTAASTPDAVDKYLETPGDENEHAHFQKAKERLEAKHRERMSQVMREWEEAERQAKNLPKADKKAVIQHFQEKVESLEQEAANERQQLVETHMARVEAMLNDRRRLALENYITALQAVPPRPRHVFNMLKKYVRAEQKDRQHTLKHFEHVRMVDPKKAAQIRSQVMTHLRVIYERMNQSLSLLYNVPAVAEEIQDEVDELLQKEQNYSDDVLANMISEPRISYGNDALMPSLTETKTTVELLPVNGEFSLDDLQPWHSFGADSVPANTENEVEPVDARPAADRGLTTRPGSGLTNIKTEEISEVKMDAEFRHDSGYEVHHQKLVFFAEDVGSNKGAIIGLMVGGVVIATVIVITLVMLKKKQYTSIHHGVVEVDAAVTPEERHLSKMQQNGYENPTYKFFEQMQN

| SMILES | Activity [1] | IC50 [2] | Activity [3] | Activity [4] | inhibition [5] | IC50 (Acetylcholinesterase [6]) | IC50 (Butyrylcholinesterase) | IC50 (Acetylcholinesterase [7]) | inhibition [8] | inhibition at 10 µM [9] | inhibition at 10 µM [10] | inhibition at 2.5 µM [11] | Activity [12] | Activity [13] | inhibition at 2.5 µM [14] |
| --- | --- | --- | --- | --- | --- | --- | --- | --- | --- | --- | --- | --- | --- | --- | --- |
| COc1ccccc1CN(C)CCCCCCNC(=O)c1cc(O)c(C(=O)NCCCCCCN(C)Cc2ccccc2OC)cc1O | 76.3% | 2.31 µM | 0.62 equiv | 89.8% | 85.3% | 6.11 µM | 40.5 µM | 10.6 µM | 99.7% |  |  |  |  |  |  |
| O=C(O)c1cc(O)c(C(=O)O)cc1O |  |  | 4.7 equiv |  | 8.1% | > 100 µM | > 100 µM | > 100 µM | 4.7% | 12.5% | 18.2% | 5.9% | Non-Toxic | Non-Toxic | 8.3% |
| CCN(CCCCCCNC(=O)c1cc(O)c(C(=O)NCCCCCCN(CC)Cc2ccccc2)cc1O)Cc1ccccc1 | 83.5% | 2.8 µM | 1.27 equiv | 82.3% | 74.3% | 22.9 µM | 47.2 µM | 4.6 µM | 91.4% |  |  |  |  |  |  |
| O=C(NCCCCN1CCOc2ccccc2C1)c1cc(O)c(C(=O)NCCCCN2CCOc3ccccc3C2)cc1O | 67.4% | 5.47 µM | 1.02 equiv | 85.3% | 74% | 64.8 µM | > 100 µM | 30.8 µM | 71.6% |  |  |  |  |  |  |
| CN(CCCCNC(=O)c1cc(O)c(C(=O)NCCCCN(C)Cc2ccccc2)cc1O)Cc1ccccc1 | 67.7% | 3.55 µM | 1.52 equiv | 77.9% | 77.6% | 12.6 µM | > 100 µM | 5.21 µM | 90% |  |  |  |  |  |  |
| CN(CCCCCCNC(=O)c1cc(O)c(C(=O)NCCCCCCN(C)Cc2ccccc2)cc1O)Cc1ccccc1 | 80.9% | 2.37 µM | 1.01 equiv | 89.3% | 89.1% | 13.1 µM | 41.9 µM | 5.6 µM | 99.8% |  |  |  |  |  |  |
| CCOC(=O)c1cc(O)c(C(=O)OCC)cc1O |  |  | 0.96 equiv |  | 30.7% | > 100 µM | > 100 µM | > 100 µM | 6.5% |  |  |  |  |  |  |
